MEKK3 PB1 HTS: modulators of MEKK3-MEK5 PB1 binding, primary screen, biochemical, wildtype MEKK3, multiplex bead flow cytometry, Alexa488-MEK5; bead-based flow cytometry, Alexa488-MEK5 binding to MEKK3; actives lie on both sides; 0 = blocked by unlabeled MEK5, 100 = vehicle; 290,000 compounds, 1.4% hits; AID 1529, 2009; binding response (% of control), % at 10 µM; Mitogen-activated protein kinase kinase kinase 3 (Homo sapiens), Q99759;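 active = binding response more than 3 SD above or below the average of its plate-row segment, actives on both sides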;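 also: Alexa488 bead fluorescence after subtracting the streptavidin-only scavenger bead signal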
MEKK2wt PB1 HTS: modulators of MEK5 binding to wildtype MEKK2, primary screen, biochemical, multiplex bead flow cytometry, Alexa488-MEK5; Mitogen-activated protein kinase kinase kinase 2 (Homo sapiens), Q9Y2U5; Alexa488-MEK5 binding to MEKK2 WT; actives lie on both sides; binding response (% of control), % at 10 µM; 290,000 compounds, 1.1% hits; in the data active = binding response below about 67% or above about 130%
MEKK2mut PB1 HTS: MEK5 binding signal on mutant MEKK2 PB1, primary screen, biochemical, multiplex bead flow cytometry, Alexa488-MEK5; Alexa488-MEK5 binding to MEKK2 mutant; percent response, % at 10 µM; 290,000 compounds, 0.35% hits; AID 1530, 2009; in the data active = percent response above about 24%, passing the limit was not always enough
Pemphigus Ab inh: inhibitors of pemphigus antibody binding to DSG3, primary screen, biochemical, bead-based, flow cytometry, scFv-GFP; binding (percent of control), % at 10 µM; Desmoglein-3 (Homo sapiens), P32926; 310,000 compounds, 0.48% hits; DSG3-coupled beads, scFv-anti-DSG3-GFP binding; stronger effect = lower value;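 active = binding more than 3 SD below its plate's average and above zero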
Apaf-1 inh: inhibitors of human Apaf-1 apoptosome, primary screen, biochemical, DEVD-Rh110 fluorescence, uHTS; Apoptotic protease-activating factor 1 (Homo sapiens), O14727; reconstituted apoptosome caspase-3 activity; inhibition, % at 20 µM; 330,000 compounds, 0.71% hits; AID 489030, 2010; active = inhibition of at least 40% at 20 µM;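 also: plate controls were DMSO wells for no effect and DEVD-CHO caspase inhibitor wells for full effect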
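Material: cell-free apoptosome with Apaf-1, procaspase-3 and caspase-9; Buffer or medium: Hepes pH 7.5 with detergent and BSA; Reagent: cytochrome c trigger plus (Z-DEVD)2-Rh110 caspase-3 substrate; Times: compound with Apaf-1, dATP, procaspase-3 30 min, then 50 min reaction, room temperature; Technique: Rh110 fluorescence intensity.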
UBC13 polyUb: UBC13 polyubiquitin chain formation inhibitors, primary screen, biochemical, TR-FRET, uHTS. inhibition, % at 20 µM. 330,000 compounds, 0.47% hits. AID 485273, 2010. Ubiquitin-conjugating enzyme E2 N (Homo sapiens), P61088; in the data active = inhibition above about 45%, passing the limit was not always enough
Target sequence (P61088 whole entry, looked up): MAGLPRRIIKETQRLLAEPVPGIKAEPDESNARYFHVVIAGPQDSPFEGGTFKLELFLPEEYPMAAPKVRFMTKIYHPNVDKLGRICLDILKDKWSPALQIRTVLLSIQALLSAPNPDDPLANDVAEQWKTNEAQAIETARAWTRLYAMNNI
MEKK2wt confirm: modulators of MEK5 binding to wildtype MEKK2, confirmation, biochemical, single concentration, multiplex bead flow cytometry. AID 1892, 2009. Alexa488-MEK5 binding to MEKK2 WT; actives lie on both sides. binding response (% of control), % at 10 µM. shares compounds with MEKK3 PB1 HTS. 5,900 compounds, 2.4% hits; in the data active = binding response below about 16% or above about 210%; inactive = in between
MEKK2mut-MEK5: mutant MEKK2 PB1-MEK5 binding signal retest – biochemical, single concentration, multiplex bead flow cytometry, confirmation; percent response, % at 10 µM; shares compounds with MEKK3 PB1 HTS; 5,900 compounds, 2% hits; Alexa488-MEK5 binding to MEKK2 mutant; in the data active = percent response mostly above about 71%, no sharp cut-off; inactive = mostly below about 38%;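 also: higher means compound restores mutant binding toward wildtype level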
MEKK3 confirm: MEKK3 wild-type PB1 binding to MEK5, inhibitors, confirmation, biochemical, bead multiplex flow cytometry, single concentration, wildtype. Alexa488-MEK5 binding to MEKK3; stronger effect = lower value. shares compounds with MEKK3 PB1 HTS. 5,900 compounds, 1.8% hits. AID 1894, 2009. binding response (% of control), % at 10 µM;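 active = binding response below 72% of control, or above a set upper limit, though filed actives all read lower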;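 also: 100% = DMSO only wells and 0% = binding blocked by excess unlabeled MEK5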
Starred values were filed as active, the others as inactive; ? = inconclusive; · = no result given; ! = not active in a repeat; [ ] = remark or other dose. In the library only some 3.2% were active in any assay of this set; here they are far more common.

SMILES | MEKK3 PB1 HTS | MEKK2wt PB1 HTS | MEKK2mut PB1 HTS | Pemphigus Ab inh | Apaf-1 inh | UBC13 polyUb | MEKK2wt confirm | MEKK2mut-MEK5 | MEKK3 confirm
Cc1cc2[nH]c3c(c[n+](C)c4ccccc34)c2cc1C | 61 | 144* | -2 | 90 | 28 | 64* | 201 | 73* | 113
Cc1cc(N/N=C/c2ccccc2)nc(NCc2ccccc2)n1 | 107 | 175* | 32 | 103 | 14 | 9 | 153 | 31 | 111
O=C(CSc1nc2cc(S(=O)(=O)N3CCOCC3)ccc2o1)NC1CCCc2ccccc21 (stereo unspecified) | 2.0*[inhibitor] | 3.0*[inhibitor] | -21 | · | 6 | -4 | 98 | 0 | 101
CCCCCCC1/C(=N\NC(=O)c2ccccc2)CCC1C(=O)OC (stereo unspecified) | 102 | 102 | 0 | 104 | 8 | 9 | · | · | ·
Cc1ccc(N(Cc2cc3ccc(C)cc3[nH]c2=O)C(=O)c2ccco2)c(C)c1 | 132* | 117 | 22 | 88 | -2 | -5 | 102 | 5 | 107
Cc1ccc(N=Cc2sc(O)c3ccccc23)cc1 | 109 | 99 | 1 | 114 | 22 | -28 | · | · | ·
COc1cc(CNCCc2c[nH]c3ccccc23)ccc1OCc1ccc(F)cc1 | 106 | 197* | 47* | 122 | 19 | 43 | 144 | 14 | 87
COc1ccccc1C(=O)NCCC(=O)NNC(=O)Cn1ccc(C(F)(F)F)n1 | · | · | · | 110 | 1 | 8 | · | · | ·
O=C(c1nn(-c2ccccc2)c(=O)c2ccccc12)N1CCN(c2ncccn2)CC1 | 103 | 94 | -5 | 91 | 11 | -4 | · | · | ·
O=c1c2sccc2nc(SCc2ccc([N+](=O)[O-])cc2)n1Cc1ccccn1 | 63*[inhibitor] | 96 | 1 | 103 | -6 | 19 | 100 | -1 | 104
COc1ccc(S(N)(=O)=O)cc1C(=O)OCC(=O)N1CCCC(C)C1 (stereo unspecified) | · | · | · | · | -8 | 2 | · | · | ·
O=C(c1ccco1)N1CCN(Cc2ccc(F)cc2)CC1 | 102 | 100 | 2 | 97 | 7 | -5 | · | · | ·
COC(=O)COc1ccc(C(C2C(=O)CC(C)(C)CC2=O)C2C(=O)CC(C)(C)CC2=O)cc1 | 95 | 94 | -1 | 101 | 3 | -10 | · | · | ·
Cc1ccc(C(=O)N2CCC(N3CCC(C(=O)N4CCOCC4)CC3)CC2)cc1 | · | · | · | 110 | · | · | · | · | ·
O=C(Nc1cc(Cl)cc(Cl)c1)C(c1ccccc1)N1CCCCC1 (stereo unspecified) | 153* | 122 | 1 | 131 | 16 | -2 | 118 | 6 | 104
C=CCn1c(N)c(C(=O)OC(C)CC)c2nc3ccccc3nc21 (stereo unspecified) | 103 | 99 | 1 | 94 | · | · | · | · | ·
CCOC(=O)N1CCC(N2C(=O)c3ccccc3C2Nc2cc(C)cc(C)c2)CC1 (stereo unspecified) | 128* | 115 | 31 | 89 | 11 | -9 | 92 | -10 | 96
Cc1onc(-c2ccccc2)c1-c1csc(N/N=C/c2ccccc2)n1 | 68*[inhibitor] | 74 | -17 | 108 | 11 | -14 | 99 | -1 | 99
Cc1ccc(S(=O)(=O)N2CCN(CC(=O)Nc3ccc([N+](=O)[O-])cc3)CC2)cc1C | 100 | 104 | -1 | 87 | 11 | -11 | · | · | ·
COC(=O)[C@]1(C)N[C@H](CN(C)C(=O)Nc2ccc(C)cc2)[C@@H]2C(=O)N(C)C(=O)[C@@H]21 | · | · | · | 106 | -4 | -18 | · | · | ·
Cc1ccc(S(=O)(=O)c2nc(Cc3ccccc3)oc2N2CCOCC2)cc1 | · | · | · | 102 | -9 | -10 | · | · | ·
O=C(NC(Cc1ccccc1)C(=O)O)c1cccnc1Cl (stereo unspecified) | 106 | 105 | 7 | 102 | -4 | 5 | · | · | ·
Cc1ccc(S(=O)(=O)N=Nc2c(O)[nH]c3ccccc23)cc1 | 126* | 121 | 6 | 96 | 7 | -11 | 104 | 4 | 105
COc1cccc(NC(=O)COC(=O)C2CC3CCCC(C2)C3=O)c1 (stereo unspecified) | · | · | · | ? | 2 | -6 | · | · | ·
O=C(O)/C=C/C(=O)OC1CC2CCC1C2 (stereo unspecified) | 134* | 117 | 29 | 98 | 9 | -3 | 105 | 8 | 105
SMILES | MEKK3 PB1 HTS | MEKK2wt PB1 HTS | MEKK2mut PB1 HTS | Pemphigus Ab inh | Apaf-1 inh | UBC13 polyUb | MEKK2wt confirm | MEKK2mut-MEK5 | MEKK3 confirm
COc1ccc(C(=O)SC2=NCCS2)cc1 | -2.0*[inhibitor] | -11*[inhibitor] | -2 | 89 | -9 | 1 | 113 | 2 | 108
COc1ccc(C(=O)COC(=O)c2cccc(-n3cnnn3)c2)c(OC)c1 | · | · | · | 97 | 10 | 2 | · | · | ·
Cc1cc(-c2ccccc2)nc(N/N=C/c2ccccc2)n1 | 99 | 103 | 4 | 119 | 15 | 2 | · | · | ·
CS(=O)(=O)N1N=C(c2ccco2)CC1c1ccccc1Cl (stereo unspecified) | 106 | 100 | 5 | 102 | 1 | -3 | · | · | ·
Cc1cc(N2CCCCC2)nc(SCc2ccc(C#N)cc2)n1 | 122* | 115 | 4 | · | 23 | 12 | 85 | 0 | 91
COc1nc2c(c(-c3cc(Br)cs3)c1C#N)Cc1ccccc1-2 | 133* | 127 | 25 | 103 | 11 | 19 | 98 | -4 | 102
COc1ccc(-c2csc(N(C)C(=O)c3cccs3)n2)cc1 | 106 | 103 | 3 | 108 | -2 | -8 | · | · | ·
Cc1ccc(C(=O)NCCn2c(N)c(C#N)c3nc4ccccc4nc32)cc1 | 92 | 90 | -2 | 129 | 10 | -1 | · | · | ·
CC1=CC(C)(C)N(C(=O)Nc2ccccc2)c2ccccc21 | 43*[inhibitor] | 48 | -15 | 102 | -1 | -9 | 97 | 3 | 95

Compound activity (PubChem)
